Our source for the viability and Activity values is ChEMBL document CHEMBL4715825, “Synthesis and biological evaluations of marine oxohexadecenoic acids: PPARα/γ dual agonism and anti-diabetic target gene effects” (Eur J Med Chem, 2018).

Series [1] is described as follows: Cytotoxicity against African green monkey COS-1 cells assessed as cell viability at EC50 concentration for PPAR activation assay by XTT assay. The class given is cell-based. To be noted: chlorocebus aethiops, read-out: Activity. In outline:
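Run on COS-1 cells treated in parallel with the Gal4-LBD PPAR reporter assays. Metabolic NAD(P)H flux was measured by kit XTT assay per the maker's protocol. Absorbance was read at 450/690 nm.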

The target in series [2] is T1, Peroxisome proliferator-activated receptor gamma (Homo sapiens) (UniProt P37231).
T1 sequence (whole entry): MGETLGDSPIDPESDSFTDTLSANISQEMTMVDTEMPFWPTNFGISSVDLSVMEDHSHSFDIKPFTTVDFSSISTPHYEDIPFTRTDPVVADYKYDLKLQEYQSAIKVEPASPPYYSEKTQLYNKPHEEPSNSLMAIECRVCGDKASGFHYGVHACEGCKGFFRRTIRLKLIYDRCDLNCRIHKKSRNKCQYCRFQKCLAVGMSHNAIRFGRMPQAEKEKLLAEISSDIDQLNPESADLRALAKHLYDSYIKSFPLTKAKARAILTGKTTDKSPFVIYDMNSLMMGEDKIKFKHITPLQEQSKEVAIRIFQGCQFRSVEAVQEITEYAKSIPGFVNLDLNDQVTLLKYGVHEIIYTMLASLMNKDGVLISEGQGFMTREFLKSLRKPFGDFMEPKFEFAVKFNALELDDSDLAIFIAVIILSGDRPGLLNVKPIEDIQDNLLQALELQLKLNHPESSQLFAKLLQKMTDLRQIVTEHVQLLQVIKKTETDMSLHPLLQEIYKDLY
As to the kind of experiment: Agonist activity at human PPARgamma in 8 day differentiated human SGBS cells assessed as decrease in IL-1 beta gene expression at 25 uM incubated for 24 hrs by SYBR-green based qPCR analysis. The class given is cell-based. To be noted: filed as agonist.

In series [3] the target is T1, Peroxisome proliferator-activated receptor gamma (Homo sapiens). As to the kind of experiment: Agonist activity at human PPARgamma in 8 day differentiated human SGBS cells assessed as decrease in CXCL1 gene expression at 25 uM incubated for 24 hrs by SYBR-green based qPCR analysis. As to conditions: filed as agonist. The class given is cell-based.
The test system of series [4] is SGBS. As to the kind of experiment: Induction of adipogenesis in 8 day differentiated human SGBS cells assessed as increase in adipocyte-like multilocular morphology cells at 25 uM measured upto 12 days by oil-O-red staining based inverted microscopic analysis. The class given is functional, cell-based. As to conditions: time day <=12. In short, it runs like this:
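SGBS cells were differentiated in Quickdiff for 4 days, supplemented with 25 µM oxo-fatty acid or 2 µM rosiglitazone, then in 3FC to day 8. Controls were DMSO (0.025%) or BSA (4.2 µM). Cells were fixed in 4% paraformaldehyde for 15 min and stained 15 min with Oil Red O for neutral lipids. They were imaged by inverted microscope at 10× and 40×. Three biological replicates were run in duplicate.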

For series [5], the target named is T2, Peroxisome proliferator-activated receptor alpha (Homo sapiens) (UniProt Q07869).
T2 sequence (whole entry): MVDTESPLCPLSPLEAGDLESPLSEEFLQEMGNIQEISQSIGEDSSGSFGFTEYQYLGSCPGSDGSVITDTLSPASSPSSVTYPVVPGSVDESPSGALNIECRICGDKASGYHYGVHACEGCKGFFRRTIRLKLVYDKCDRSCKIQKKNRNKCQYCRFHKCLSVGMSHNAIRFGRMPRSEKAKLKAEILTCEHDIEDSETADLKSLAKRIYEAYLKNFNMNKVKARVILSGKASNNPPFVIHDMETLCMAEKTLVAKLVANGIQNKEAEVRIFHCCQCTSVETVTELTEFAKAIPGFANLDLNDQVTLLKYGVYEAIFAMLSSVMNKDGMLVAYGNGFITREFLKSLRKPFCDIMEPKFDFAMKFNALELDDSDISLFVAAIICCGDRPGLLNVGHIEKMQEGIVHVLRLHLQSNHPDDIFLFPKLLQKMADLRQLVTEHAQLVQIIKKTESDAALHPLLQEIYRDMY
Briefly: Agonist activity at human PPARalpha in 8 day differentiated human SGBS cells assessed as increase in CPT1A gene expression at 25 uM incubated for 24 hrs by SYBR-green based qPCR analysis. It counts as cell-based. As to conditions: filed as agonist. In outline: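 SGBS preadipocytes were seeded at passage P6-P8 and grown to confluence. They were differentiated for 4 days in Quickdiff (3FC plus dexamethasone, IBMX and rosiglitazone), then kept in 3FC with medium renewed every fourth day. On day 8, cells were stimulated for 24 h in 3FC with compound:BSA or rosiglitazone. SYBR-green qPCR used gene-specific primers. Data are mean ± SEM of three biological replicates in duplicate.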

In series [6] the target is T3, Oxysterols receptor LXR-alpha (Homo sapiens) (UniProt Q13133).
T3 sequence (whole entry): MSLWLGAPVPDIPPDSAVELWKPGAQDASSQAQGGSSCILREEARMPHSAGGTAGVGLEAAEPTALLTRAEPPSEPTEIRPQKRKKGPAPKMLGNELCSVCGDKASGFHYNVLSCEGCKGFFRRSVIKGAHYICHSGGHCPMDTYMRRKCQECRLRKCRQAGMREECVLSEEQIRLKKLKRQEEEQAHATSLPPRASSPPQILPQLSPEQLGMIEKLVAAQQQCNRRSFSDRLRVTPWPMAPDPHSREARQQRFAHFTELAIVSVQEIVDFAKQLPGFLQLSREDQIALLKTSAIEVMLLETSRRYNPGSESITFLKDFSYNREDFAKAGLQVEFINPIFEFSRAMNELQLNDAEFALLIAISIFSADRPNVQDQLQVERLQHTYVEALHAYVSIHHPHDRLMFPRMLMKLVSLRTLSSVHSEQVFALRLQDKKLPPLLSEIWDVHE
Briefly: Agonist activity at recombinant human LXRalpha LBD (164 to 447 residues) expressed in African green monkey COS-1 cells at 25 to 50 uM incubated for 18 hrs by luciferase reporter gene assay. The class given is cell-based. To be noted: dose 25-50 µM. In outline: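 Transient Gal4 one-hybrid assay in COS-1 cells (7×10^4 per well), transfected 24 h after seeding. Plasmids were Gal4-DBD fused to the human nuclear receptor LBD, a 5×UAS-SV40 luciferase reporter and pRL-CMV Renilla control. Ligand in DMSO (final 0.1%) was added 5 h post-transfection. Dual-luciferase activity was read after 18 h, expressed as RLU, from three biological replicates in quadruplicate.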

Series [7] concerns the target T1, Peroxisome proliferator-activated receptor gamma (Homo sapiens). As to the kind of experiment: Agonist activity at human PPARgamma in 8 day differentiated human SGBS cells assessed as decrease in CXCL5 gene expression at 25 uM incubated for 24 hrs by SYBR-green based qPCR analysis. The class given is cell-based. To be noted: filed as agonist. (In qPCR the cycle at which signal appears reflects the starting amount.)

Series [8] has as its system SGBS. Briefly: Induction of adipogenesis in 8 day differentiated human SGBS cells assessed as increase in FABP4 mRNA expression at 25 uM measured upto 12 days by qRT-PCR analysis. It counts as functional, cell-based. To be noted: time day <=12. In outline:
(§1)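 SGBS cells were grown to confluence (day 0). Quickdiff medium was supplemented with compound or rosiglitazone for 4 days, followed by 3FC medium. DMSO or DMSO:BSA served as control. RNA was harvested on days 0, 4, 8 and 12, and expression was measured by SYBR-green qPCR. Data are mean ± SEM of at least three biological replicates in duplicate.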

Series [9] concerns SGBS. Briefly: Induction of adipogenesis in 8 day differentiated human SGBS cells assessed as increase in PPARG mRNA expression at 25 uM measured upto 12 days by qRT-PCR analysis. It counts as functional, cell-based. As to conditions: time day <=12. In short, it runs like this:
as §1

Molecules are shown by their SMILES. The source made the active and inactive calls. The calls are words filed in the database; no cut-off is given here.

`CCCCCCCC(=O)/C=C/CCCCCC(=O)O`: the viability in series [1] was more than 90%. The outcome (in series [2]; in [3]; in the series on SGBS [4]; in [5]; in series [7]; with SGBS [8]) was Active. Besides, in the series on SGBS [9], the outcome was Active. For the same compound, the result in [6] was inactive.
`CCCCC/C=C/C(=O)CCCCCCCC(=O)O`: the viability in series [1] was more than 90%. Further, the outcome (in series [2]; in [3]; with SGBS [4]; in series [5]; in [7]; in the series with SGBS [8]) was Active. For the same compound, the outcome in the series on SGBS [9] was Active. In series [6], the result was inactive.
